In the library only some 4.3% were active in any assay of this set; here they are far more common.
Yeast lifespan up: extends the lifespan of yeast; inhibition of the nicotinamide effect, % at 10 µM; S. cerevisiae growth with nicotinamide, OD615; deaD strain in restrictive glucose medium; 130,000 tested, 0.68% active;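 active = inhibition above a set limit, placed 3 SD over the median of all compounds, cut at about 26% in these data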
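System: DeaD-strain S. cerevisiae / Buffer or medium: CSMM-D, restrictive glucose (dextrose) synthetic minimal medium / Probe or stimulus: nicotinamide, 1.5 mM, co-present with compound / Compound: one concentration, 10 µM, DMSO 0.25% / Incubation: 48 h compound exposure at 30 °C, humidified / Technique: optical density (absorbance) at 615 nm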
RAM inhibit: yeast RAM network inhibition | S. cerevisiae dse1pr::URA3 reporter, 5-FOA growth OD615, 2 d; analog-sensitive cbk1-as2 kinase mutant strain | inhibition, % at 50 µM | 190,000 tested, 1.8% active | AID 868;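 active = inhibition above a set limit, 3 SD over mean compound inhibition, cut at about 8.4% in these data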;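 also: inhibition rescues growth on 5-FOA so higher OD means more RAM inhibition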
WT yeast gro inh: growth inhibition of WT yeast, mitochondrial fusion screen; mitochondrial fusion phenotypic screen, WT strain; inhibition, % at 10 µM; 190,000 tested, 2.1% active; AID 1362; in the data active = inhibition above about 58%; tested in S. cerevisiae
BB579 growth dn: yeast BB579 growth reduction in restrictive medium; S. cerevisiae BB579 growth, OD615, 48 h; inhibition, % at 10 µM; 140,000 tested, 0.51% active; AID 804;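 active = inhibition above a set limit, 3 SD over the mean compound inhibition, cut at about 44% in these data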
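System: Saccharomyces cerevisiae DeaD strain BB579, replicative lifespan model yeast. Buffer or medium: restrictive glucose-based CSMM-D medium. Doses: one dose, 10 µM compound with 0.25% DMSO. Timing: 4 h preincubation and 48 h exposure at 30 °C. Detection: turbidity as optical density at 615 nm. Benchmarks: amphotericin B 10 µg/mL, positive.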
RAM efflux-def: RAM network inhibitors in efflux-deficient yeast | shares compounds with RAM inhibit | S. cerevisiae efflux-deficient reporter strain, 5-FOA growth OD615, 2 days | max inhibition, % | 1,200 tested, under 10 active | AID 1305; call rule not given here
Of the large screens only hits and unclear results are named; the others gave an inactive call (follow-up assays come after a bar, where shown).

CCN(CC)S(=O)(=O)c1cccc(-c2nnc(SCCOc3ccccc3)o2)c1	RAM inhibit 13.2 | RAM efflux-def inactive
CCCOc1ccc(-c2nn(-c3ccccc3)cc2/C=C2\SC(=S)N(C3CCS(=O)(=O)C3)C2=O)cc1 (centres undefined)	none
CC(C)CC(=O)NC(=S)Nc1nc(-c2ccccc2)cs1	RAM inhibit 12.7 | RAM efflux-def inactive
CCN(CC)S(=O)(=O)c1cccc(-c2nnc(SCCOc3ccccc3C)o2)c1	RAM inhibit 11.8 | RAM efflux-def inactive
O=C(/C(=N/N=C/c1ccc(O)c(O)c1O)c1ccccc1)c1ccccc1	RAM inhibit 17.0, BB579 growth dn 95.1 | RAM efflux-def inactive
COC(=O)c1sc(S(=O)(=O)Nc2ccc3cn[nH]c3c2)c(C(=O)OC)c1C	none
O=C1/C(=C/c2cccnc2)CC/C1=C\c1cccnc1	none (no result: Yeast lifespan up, BB579 growth dn)
Cc1ccc(/C=C2\SC(=S)N(C(Cc3ccccc3)C(=O)O)C2=O)cc1 (centres undefined)	RAM inhibit 16.9 | RAM efflux-def inactive
COc1ccc(CCN2C(=O)/C(=C\c3ccco3)SC2=S)cc1OC	RAM inhibit 11.9 (no result: Yeast lifespan up, BB579 growth dn) | RAM efflux-def inactive
CC(=C\c1ccccc1)/C=C1/SC(=S)N(C(C(=O)O)C(C)C)C1=O (centres undefined)	RAM inhibit 20.5 (no result: Yeast lifespan up, BB579 growth dn) | RAM efflux-def inactive
COC(=O)c1c(NC(=O)c2ccc(C)cc2)sc(Cc2ccccc2)c1C	RAM inhibit 13.8 | RAM efflux-def inactive
Cc1cc(C)cc(NC(=O)OCCN2CCN(Cc3ccccc3)CCC2=O)c1	none
Cc1ccc2sc(NC(=O)c3ccc(N4C(=O)CCC4=O)cc3)nc2c1C	RAM inhibit 16.5 | RAM efflux-def inactive
O=C1c2nccnc2C(=O)N1c1ccc(C(F)(F)F)cc1	none (no result: Yeast lifespan up, BB579 growth dn)
CCN(CC)C(=O)Cn1cc(SCC(=O)NC)c2ccccc21	none (no result: Yeast lifespan up, BB579 growth dn)
Cc1cccc(Oc2cc(NC(=O)c3ccccc3)cc([N+](=O)[O-])c2)c1	RAM inhibit 13.1 | RAM efflux-def inactive
Clc1ccc(/C=C/c2nc3ccccc3[nH]2)cc1	none
CC(=O)N1CCN(C(=O)CSc2nc3c(cnn3-c3ccccc3)c(=O)[nH]2)CC1	none
CC(=O)Nc1nc(COc2ccccc2)cs1	none
CC(=O)C(N=Nc1ccccc1)(Sc1nnc(-c2ccccc2)n1-c1ccccc1)C(C)=O	RAM inhibit 11.5, WT yeast gro inh 78.5 | RAM efflux-def inactive
Fc1ccccc1Cc1nnc2n1N=C(c1ccc(Cl)cc1)CS2	none
Cc1cc(NC(=O)CCSc2ccccc2)ccc1Br	RAM inhibit 13.9 | RAM efflux-def inactive
CCOc1ccc2nc(NC(=O)CSc3nc(-c4ccccc4)c(C#N)c(=O)[nH]3)sc2c1	RAM inhibit 14.1 (no result: Yeast lifespan up, BB579 growth dn) | RAM efflux-def inactive
CCCOC(=O)Nc1sc2c(c1C(N)=O)CCCC2	none (no result: Yeast lifespan up, BB579 growth dn)
CCCOc1ccc(CC(=O)NNC(=S)Nc2ccccc2)cc1Br	RAM inhibit 15.2 (no result: Yeast lifespan up) | RAM efflux-def inactive
CC(=O)/C(=C/N(C)C)C(=O)Nc1ccc(Cl)cc1Cl	none (no result: Yeast lifespan up, BB579 growth dn)
COc1ccc(CCNC(=O)c2ccc(-c3ccc([N+](=O)[O-])cc3)o2)cc1OC	RAM inhibit 11.4 | RAM efflux-def inactive
CC1CCCN(c2nc(NCc3ccco3)nc(N)c2[N+](=O)[O-])C1 (centres undefined)	none
Cc1ccc(S(=O)(=O)NC(=O)c2ccc(-c3ccc(C)c4ccccc34)o2)cc1	none
CCc1cccc(C)c1NC(=O)CSc1nnc(CCCOc2ccc(Cl)cc2Cl)n1C	none
C=CCO/N=C(/C)c1c(O)c(CC)c(-c2ccccc2)n(-c2ccccc2)c1=O	RAM inhibit 12.6 (no result: Yeast lifespan up) | RAM efflux-def inactive
COc1ccc(Cn2c(=O)[nH]c3cc(C(=O)NC4CCCC4)ccc3c2=O)cc1	none (no result: Yeast lifespan up, BB579 growth dn)
COc1ccccc1N(C)S(=O)(=O)c1ccc(C(=O)OCC(=O)NCCC2=CCCCC2)cc1	RAM inhibit 14.6 | RAM efflux-def inactive
CC12COC3(C(=O)Nc4ccccc4)CC1CCC32C (centres undefined)	none (no result: Yeast lifespan up, BB579 growth dn)
CC(C)S(=O)(=O)C1=NSC2=NC(=O)/C(=C\c3ccc(-c4ccccc4)o3)C(=N)N21	RAM inhibit 14.1 | RAM efflux-def inactive
O=C(CSc1nnc(SCc2ccc(Cl)cc2)s1)c1ccc2c(c1)OCO2	RAM inhibit 16.3 | RAM efflux-def inactive
CCn1c2c(c(=N)c3c1CCC3)CCC2	none
CC(=O)Nc1ccc(S(=O)(=O)Nc2nc3ccccc3nc2Nc2ccc3ccccc3c2)cc1	RAM inhibit 15.9 | RAM efflux-def inactive

From PubChem
